Data: ChEMBL document CHEMBL1125826, “Synthesis and biological activity of 5-amino- and 5-hydroxyquinolones, and the overwhelming influence of the remote N1-substituent in determining the structure-activity relationship” (1991)
In brackets after ≈: the same amount, converted by molar mass.

Tests used:
Format in all cases: functional
Bacteria [1] = assay: MIC ratio measured as the mean MICs of gram-negative bacteria
Outline: (§1)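 Geometric mean of the microtitration MICs (µg/mL) over the Gram-negative organisms, and separately over the Gram-positive organisms, of the 10-strain panel; individual MICs averaged from multiple experiments.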

Pseudomonas aeruginosa = assay: Antibacterial activity was determined against gram negative organism, Pseudomonas aeruginosa UI-18; details: Pseudomonas aeruginosa; read-out: MIC
Outline: (§2)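 MIC (µg/mL) by standard microtitration against a panel of 10 Gram-positive and Gram-negative organisms; values averaged from multiple experiments.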

Escherichia coli = assay: Antibacterial activity was determined against gram negative organism, Escherichia coli vogel; details: Escherichia coli; read-out: MIC; outline: as §2
Bacteria [2] = assay: Antibacterial activity was determined against gram negative organism, Providencia rettgeri. M1771; details: Bacteria; read-out: MIC; outline: as §2
Klebsiella pneumoniae = assay: Antibacterial activity was determined against gram negative organism, Klebsiella pneumoniae MGH-2; details: Klebsiella pneumoniae; read-out: MIC; outline: as §2
Staphylococcus aureus [3] = assay: Antibacterial activity was determined against gram positive organism, Staphylococcus aureus UC76; outline: as §2
Streptococcus pneumoniae = assay: Antibacterial activity was determined against gram positive organism, Streptococcus pneumoniae SV-1; details: Streptococcus pneumoniae; read-out: MIC; outline: as §2
Bacteria [4] = assay: MIC ratio measured as the mean MICs of gram-positive bacteria; outline: as §1
Enterobacter cloacae = assay: Antibacterial activity was determined against gram negative organism, Enterobacter cloacae MA2646; details: Enterobacter cloacae; read-out: MIC
Enterococcus faecalis = assay: Antibacterial activity was determined against gram positive organism, Streptococcus faecalis MGH-2; details: Enterococcus faecalis; read-out: MIC; outline: as §2
[5] = biological target: DNA gyrase (Escherichia coli) (UniProt P0AES6+P0AES4); assay: Minimum inhibitory concentration against Escherichia coli DNA-gyrase in supercoiling assay
Streptococcus pyogenes = assay: Antibacterial activity was determined against gram positive organism, Streptococcus pyogenes C203; details: Streptococcus pyogenes; read-out: MIC; outline: as §2
Staphylococcus aureus [6] = assay: Antibacterial activity was determined against gram positive organism, Staphylococcus aureus H228; details: Staphylococcus aureus; read-out: MIC; outline: as §2
[7] = Staphylococcus aureus, read-out: MIC

CCn1cc(C(=O)O)c(=O)c2cc(F)c(N3CCNC(C)C3)c(Cl)c21 (stereo unspecified)
Geometric mean MIC over Gram-negative bacteria (µg/mL) (Bacteria [1]): 0.6
MIC (Pseudomonas aeruginosa): 6.3 µg/mL (≈ 17.1 µM)
MIC (Escherichia coli): 0.2 µg/mL (≈ 0.544 µM)
MIC (Bacteria [2]): 0.8 µg/mL (≈ 2.18 µM)
MIC (Klebsiella pneumoniae): 0.4 µg/mL (≈ 1.09 µM)
MIC (Staphylococcus aureus [3]): 0.4 µg/mL (≈ 1.09 µM)
MIC (Streptococcus pneumoniae): 3.1 µg/mL (≈ 8.43 µM)
Geometric mean MIC over Gram-positive bacteria (µg/mL) (Bacteria [4]): 1.8
MIC (Enterobacter cloacae): 0.2 µg/mL (≈ 0.544 µM)
MIC (Enterococcus faecalis): 3.1 µg/mL (≈ 8.43 µM)
MIC [5]: 5 µg/mL (≈ 13.6 µM)
MIC (Streptococcus pyogenes): 3.1 µg/mL (≈ 8.43 µM)
MIC (Staphylococcus aureus [6]): 1.6 µg/mL (≈ 4.35 µM)

CCn1cc(C(=O)O)c(=O)c2c(N)c(F)c(N3CCNC(C)C3)c(F)c21 (stereo unspecified)
Geometric mean MIC over Gram-negative bacteria (µg/mL) (Bacteria [1]): 0.6
MIC (Pseudomonas aeruginosa): 3.1 µg/mL (≈ 8.46 µM)
MIC (Escherichia coli): 0.2 µg/mL (≈ 0.546 µM)
MIC (Bacteria [2]): 1.6 µg/mL (≈ 4.37 µM)
MIC (Klebsiella pneumoniae): 0.4 µg/mL (≈ 1.09 µM)
MIC (Staphylococcus aureus [3]; [7]): 0.4 µg/mL (≈ 1.09 µM)
MIC (Streptococcus pneumoniae): 3.1 µg/mL (≈ 8.46 µM)
Geometric mean MIC over Gram-positive bacteria (µg/mL) (Bacteria [4]): 2.07
MIC (Enterobacter cloacae): 0.2 µg/mL (≈ 0.546 µM)
MIC (Enterococcus faecalis): 3.1 µg/mL (≈ 8.46 µM)
MIC [5]: 7.5 µg/mL (≈ 20.5 µM)
MIC (Streptococcus pyogenes): 6.3 µg/mL (≈ 17.2 µM)
MIC (Staphylococcus aureus [6]): 1.6 µg/mL (≈ 4.37 µM)

CCn1cc(C(=O)O)c(=O)c2c(N)c(F)c(N3CCC(N)C3)c(F)c21 (stereo unspecified)
Geometric mean MIC over Gram-negative bacteria (µg/mL) (Bacteria [1]): 0.3
MIC (Pseudomonas aeruginosa): 1.6 µg/mL (≈ 4.54 µM)
MIC (Escherichia coli): 0.1 µg/mL (≈ 0.284 µM)
MIC (Bacteria [2]): 0.4 µg/mL (≈ 1.14 µM)
MIC (Klebsiella pneumoniae): 0.2 µg/mL (≈ 0.568 µM)
MIC (Staphylococcus aureus [3]; [7]): 0.2 µg/mL (≈ 0.568 µM)
MIC (Streptococcus pneumoniae): 0.8 µg/mL (≈ 2.27 µM)
Geometric mean MIC over Gram-positive bacteria (µg/mL) (Bacteria [4]): 0.53
MIC (Enterobacter cloacae): 0.2 µg/mL (≈ 0.568 µM)
MIC (Enterococcus faecalis): 0.8 µg/mL (≈ 2.27 µM)
MIC [5]: 2.5 µg/mL (≈ 7.1 µM)
MIC (Streptococcus pyogenes): 0.8 µg/mL (≈ 2.27 µM)
MIC (Staphylococcus aureus [6]): 0.4 µg/mL (≈ 1.14 µM)

CCn1cc(C(=O)O)c(=O)c2c(O)c(F)c(N3CC(C)NC(C)C3)c(F)c21 (stereo unspecified)
Geometric mean MIC over Gram-negative bacteria (µg/mL) (Bacteria [1]): 2.41
MIC (Pseudomonas aeruginosa): 12.5 µg/mL (≈ 32.8 µM)
MIC (Escherichia coli): 0.8 µg/mL (≈ 2.1 µM)
MIC (Bacteria [2]): 6.3 µg/mL (≈ 16.5 µM)
MIC (Klebsiella pneumoniae): 1.6 µg/mL (≈ 4.2 µM)
MIC (Staphylococcus aureus [3]; [7]): 3.1 µg/mL (≈ 8.13 µM)
MIC (Streptococcus pneumoniae): 50 µg/mL (≈ 131 µM)
Geometric mean MIC over Gram-positive bacteria (µg/mL) (Bacteria [4]): 16.49
MIC (Enterobacter cloacae): 0.8 µg/mL (≈ 2.1 µM)
MIC (Enterococcus faecalis): 25 µg/mL (≈ 65.6 µM)
MIC [5]: 5 µg/mL (≈ 13.1 µM)
MIC (Streptococcus pyogenes): 50 µg/mL (≈ 131 µM)
MIC (Staphylococcus aureus [6]): 6.3 µg/mL (≈ 16.5 µM)

CCn1cc(C(=O)O)c(=O)c2c(N)c(F)c(N3CC(C)NC(C)C3)c(F)c21 (stereo unspecified)
Geometric mean MIC over Gram-negative bacteria (µg/mL) (Bacteria [1]): 1.58
MIC (Pseudomonas aeruginosa): 12.5 µg/mL (≈ 32.9 µM)
MIC (Escherichia coli): 0.4 µg/mL (≈ 1.05 µM)
MIC (Bacteria [2]): 3.1 µg/mL (≈ 8.15 µM)
MIC (Klebsiella pneumoniae): 0.8 µg/mL (≈ 2.1 µM)
MIC (Staphylococcus aureus [3]; [7]): 0.8 µg/mL (≈ 2.1 µM)
MIC (Streptococcus pneumoniae): 12.5 µg/mL (≈ 32.9 µM)
Geometric mean MIC over Gram-positive bacteria (µg/mL) (Bacteria [4]): 4.79
MIC (Enterobacter cloacae): 0.8 µg/mL (≈ 2.1 µM)
MIC (Enterococcus faecalis): 6.3 µg/mL (≈ 16.6 µM)
MIC [5]: 7.5 µg/mL (≈ 19.7 µM)
MIC (Streptococcus pyogenes): 25 µg/mL (≈ 65.7 µM)
MIC (Staphylococcus aureus [6]): 1.6 µg/mL (≈ 4.21 µM)

NC1CCN(c2c(F)cc3c(=O)c(C(=O)O)cn(C4CC4)c3c2Cl)C1 (stereo in doubt; 1h-4)
Geometric mean MIC over Gram-negative bacteria (µg/mL) (Bacteria [1]): 0.029
MIC [5]: 0.5 µg/mL (≈ 1.37 µM)

CCNCC1CCN(c2c(F)cc3c(=O)c(C(=O)O)cn(CC)c3c2Cl)C1 (stereo unspecified)
Geometric mean MIC over Gram-negative bacteria (µg/mL) (Bacteria [1]): 0.69
MIC (Pseudomonas aeruginosa): 12.5 µg/mL (≈ 31.6 µM)
MIC (Escherichia coli): 0.2 µg/mL (≈ 0.505 µM)
MIC (Bacteria [2]): 0.8 µg/mL (≈ 2.02 µM)
MIC (Klebsiella pneumoniae): 0.4 µg/mL (≈ 1.01 µM)
MIC (Staphylococcus aureus [3]): 0.025 µg/mL (≈ 0.0632 µM)
MIC (Streptococcus pneumoniae): 0.05 µg/mL (≈ 0.126 µM)
Geometric mean MIC over Gram-positive bacteria (µg/mL) (Bacteria [4]): 0.057
MIC (Enterobacter cloacae): 0.2 µg/mL (≈ 0.505 µM)
MIC (Enterococcus faecalis): 0.1 µg/mL (≈ 0.253 µM)
MIC [5]: 2.5 µg/mL (≈ 6.32 µM)
MIC (Streptococcus pyogenes): 0.05 µg/mL (≈ 0.126 µM)
MIC (Staphylococcus aureus [6]): 0.1 µg/mL (≈ 0.253 µM)

CCn1cc(C(=O)O)c(=O)c2cc(F)c(N3CCNCC3)c(F)c21
Geometric mean MIC over Gram-negative bacteria (µg/mL) (Bacteria [1]): 0.17
MIC (Pseudomonas aeruginosa): 0.8 µg/mL (≈ 2.37 µM)
MIC (Escherichia coli): 0.1 µg/mL (≈ 0.296 µM)
MIC (Bacteria [2]): 0.2 µg/mL (≈ 0.593 µM)
MIC (Klebsiella pneumoniae): 0.1 µg/mL (≈ 0.296 µM)
MIC (Staphylococcus aureus [3]): 0.4 µg/mL (≈ 1.19 µM)
MIC (Streptococcus pneumoniae): 3.1 µg/mL (≈ 9.19 µM)
Geometric mean MIC over Gram-positive bacteria (µg/mL) (Bacteria [4]): 1.58
MIC (Enterobacter cloacae): 0.1 µg/mL (≈ 0.296 µM)
MIC (Enterococcus faecalis): 1.6 µg/mL (≈ 4.74 µM)
MIC [5]: 2.5 µg/mL (≈ 7.41 µM)
MIC (Streptococcus pyogenes): 3.1 µg/mL (≈ 9.19 µM)
MIC (Staphylococcus aureus [6]): 1.6 µg/mL (≈ 4.74 µM)

CCn1cc(C(=O)O)c(=O)c2c(N)c(F)c(N3CCNCC3)cc21
Geometric mean MIC over Gram-negative bacteria (µg/mL) (Bacteria [1]): 0.6
MIC (Pseudomonas aeruginosa): 3.1 µg/mL (≈ 9.27 µM)
MIC (Escherichia coli): 0.2 µg/mL (≈ 0.598 µM)
MIC (Bacteria [2]): 1.6 µg/mL (≈ 4.79 µM)
MIC (Klebsiella pneumoniae): 0.4 µg/mL (≈ 1.2 µM)
MIC (Staphylococcus aureus [3]; [7]): 0.05 µg/mL (≈ 0.15 µM)
MIC (Streptococcus pneumoniae): 0.1 µg/mL (≈ 0.299 µM)
Geometric mean MIC over Gram-positive bacteria (µg/mL) (Bacteria [4]): 0.11
MIC (Enterobacter cloacae): 0.2 µg/mL (≈ 0.598 µM)
MIC (Enterococcus faecalis): 0.2 µg/mL (≈ 0.598 µM)
MIC [5]: 2.5 µg/mL (≈ 7.48 µM)
MIC (Streptococcus pyogenes): 0.05 µg/mL (≈ 0.15 µM)
MIC (Staphylococcus aureus [6]): 0.4 µg/mL (≈ 1.2 µM)

CCn1cc(C(=O)O)c(=O)c2cc(F)c(N3CC(C)NC(C)C3)cc21 (stereo unspecified)
Geometric mean MIC over Gram-negative bacteria (µg/mL) (Bacteria [1]): 0.6
MIC (Pseudomonas aeruginosa): 6.3 µg/mL (≈ 18.1 µM)
MIC (Escherichia coli): 0.2 µg/mL (≈ 0.576 µM)
MIC (Bacteria [2]): 0.8 µg/mL (≈ 2.3 µM)
MIC (Klebsiella pneumoniae): 0.4 µg/mL (≈ 1.15 µM)
MIC (Staphylococcus aureus [3]): 0.4 µg/mL (≈ 1.15 µM)
MIC (Streptococcus pneumoniae): 1.6 µg/mL (≈ 4.61 µM)
Geometric mean MIC over Gram-positive bacteria (µg/mL) (Bacteria [4]): 1.21
MIC (Enterobacter cloacae): 0.2 µg/mL (≈ 0.576 µM)
MIC (Enterococcus faecalis): 1.6 µg/mL (≈ 4.61 µM)
MIC [5]: 2.5 µg/mL (≈ 7.2 µM)
MIC (Streptococcus pyogenes): 1.6 µg/mL (≈ 4.61 µM)
MIC (Staphylococcus aureus [6]): 1.6 µg/mL (≈ 4.61 µM)

NC1CCN(c2c(F)cc3c(=O)c(C(=O)O)cn(C4CC4)c3c2Cl)C1 (stereo in doubt; 1f-4)
Geometric mean MIC over Gram-negative bacteria (µg/mL) (Bacteria [1]): 0.057
MIC [5]: 0.25 µg/mL (≈ 0.683 µM)
